Measurements from PubChem BioAssay AID2805 (Sanford-Burnham Center for Chemical Genomics, 2010).
In all, about 330,000 compounds went through this assay and about 780 (0.24%) were called active. This is one part of a sample in which actives are shown more often than they occur.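 Rule for the calls: active = activation factor of at least 2 at 20 µM; inactive = the rest.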

system: intestinal alkaline phosphatase [Mus musculus]; test: mouse intestinal phosphatase enzyme activation – biochemical, luminescence, uHTS, primary screen (AID 2805); conditions: muIAP, CDP-Star luminescence, 30 min; at 10 µM; stronger effect = higher value; 1 = vehicle-only enzyme signal, 0 = enzyme-free wells
Summary of the method: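 System: Mouse IAP enzyme | Also added: CDP-Star substrate | Dosing: Compounds dispensed in DMSO | Schedule: 30 min enzyme-substrate-compound incubation at room temperature | Technique: Chemiluminescence readout | Control set: DMSO-only wells and no-enzyme negative control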

Activation factor, inactive:
CC(Sc1nnc(-c2ccccc2F)n1C1CC1)C(N)=O (stereo not drawn) 1
S=C(NNC(=S)NC1CC2CCC1C2)NC1CC2C=CC1C2 (stereo not drawn) 0.928
COc1cccc(C(=O)NCCSc2ccc(Br)cc2)c1 1.14
Cc1ccccc1NC(=O)COc1cccc2c1CCNC2=O 0.912
CC(NC(=O)Nc1ccc2c(c1)OCO2)c1ccncc1 (stereo not drawn) 1.02
O=C(C1=C[C@H](c2ccc(C(F)(F)F)cc2)C[C@H](OCc2ccc(CO)cc2)O1)N1CCN(Cc2ccccc2)CC1 1.05
O=C(NCCOc1ccccc1Cl)C(=O)Nc1ccccc1 0.98
Cc1ccc(C)c(NC(=S)NNC(=S)Nc2ccc(C(C)C)cc2)c1 0.941
CC(=O)c1cc(CN2CCC(C(=O)Nc3cccc(-c4cscn4)c3)CC2)cs1 1.08
O=C(CN1C(=O)NC2(CCCCC2)C1=O)N1CCN(C(=O)c2cccs2)CC1 0.968
C/C(CC(=O)Nc1cccc(F)c1)=N\NC(=O)C(=O)NC1CCCCC1 0.807
O=C(NCC1CCCO1)c1ccccc1-c1nc(-c2ccccc2Cl)no1 (stereo not drawn) 0.926
CS(=O)(=O)Nc1ccc(C(=O)N2CCCC2)cc1 0.947
CCCn1nnnc1NC(=O)COc1ccc(Cl)cc1C 0.94
CCOc1ccc(C(CC(=O)O)NC(=O)Cc2ccccc2)cc1OC (stereo not drawn) 0.993
O=C(Cn1ncc2c3ccccc3n(Cc3ccccc3)c2c1=O)NCCCN1CCOCC1 0.993
CCc1ccc(-n2c(SCc3cc(=O)n4cc(Br)ccc4n3)nc3[nH]ncc3c2=O)cc1 0.976
CC(C)CNC(=S)Nc1ccc(F)cc1 1.15
Cc1ccc(CN(C)Cc2cc(=O)oc3cc(C)c(Cl)cc23)cc1 0.989
O=C(Nc1ccc2c(c1)OCCO2)C(c1ccc(F)cc1)N1CCCCC1 (stereo not drawn) 1.07
O=C(CSc1cccc[n+]1[O-])NCCCc1ccccc1 1.02
Cc1ccoc1C(=O)Nc1cccc(Oc2ccccc2)c1 0.9
Cc1ccc(C(=O)c2coc3ccc(O)c(CN(C)C)c23)cc1 1.09
CC(C)c1ccc(NC(=O)NC2CCCCC2)cc1 1.77
N=c1c2c(-c3ccccc3)c(-c3ccccc3)n(Cc3ccccc3)c2ncn1CCCO 0.982
O=C(CN1CCC(O)(c2cccc(C(F)(F)F)c2)CC1)NCCc1ccccc1 0.933
CC(NC(=S)Nc1ccc(S(N)(=O)=O)cc1)c1ccc2c(c1)OCO2 (stereo not drawn) 1.52
Cc1ccccc1NC(=O)NCC1CCN(Cc2cccc(Cl)c2)CC1 1.72

Activation factor, active:
CC(C)S(=O)(=O)c1csc(NC(=O)Nc2ccc(Cl)cc2)c1Cl 2.9
COc1cc(NC(=O)NCC2CCN(Cc3ccc(C)cc3)CC2)cc(OC)c1OC 2.24
O=C(NCCOc1ccccc1F)Nc1ccc(Br)cc1 2.2
COc1ccc(CN2CCC(n3nccc3NC(=O)CCCc3ccccc3)CC2)cc1C 2.47
CN(c1ccccc1)S(=O)(=O)c1cccc(NC(=O)Cc2c(F)cccc2Cl)c1 2.3
